The record followed here is PubChem BioAssay AID504338 (NMMLSC, 2011).

Unmarked numbers belong to inactive results. Active and inactive are the calls of the source.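 Rule for the calls: active = GFP response vs DMSO above 150% with enough events counted; inconclusive = fewer than 70 events counted for a yeast strain; inactive = the rest.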

The nature of this experiment: yeast TOR reporter LAP4-GFP retest – cell-based, third cherry pick, flow cytometry, confirmation (AID 504338).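 Note: ratio to plate DMSO wells so 100% equals DMSO level rather than 0%.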 Conditions: S. cerevisiae LAP4-GFP strain, 3 h, at 10 µM, stronger effect = higher value. An outline of the steps:
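Material: Saccharomyces cerevisiae strain expressing LAP4-GFP fusion protein / Compound: 10 µM, one concentration / Incubation: compound exposure for 3 h at 30 °C / Detection: high-throughput flow cytometry of GFP, single-cell scatter gate / Measure: median GFP fluorescence as percent of plate DMSO-well average / Benchmarks: rapamycin 400 ng/mL high, DMSO low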
On the technique in general: Flow cytometry measures light scatter and fluorescence of single cells or particles in a stream.
Turning to `CC(=O)NCCOc1cccc2cccnc12`, the GFP response vs DMSO was 107%.

As to `O=C(O)c1ccc2cccc(O)c2n1`, the GFP response vs DMSO is 100%.

Take `CCN(CC)C(=O)Oc1ccnc2cc(Cl)ccc12`: the GFP response vs DMSO was 101%.

For `O=C(N/N=C/c1ccccc1O)c1cccc2ccccc12`, the GFP response vs DMSO is 110%.

In the case of `COc1ccccc1Nc1nc(NCCCN(C)C)nc(N)c1[N+](=O)[O-]`, the GFP response vs DMSO is 103%.

With `Cc1cc(C)c(NC(=O)CC(=O)c2ccccc2)c(Cl)c1`, the GFP response vs DMSO is 100%.

Consider `CCOC(=O)CS(=O)(=O)c1nc(-c2ccccc2)cc(C(F)(F)F)n1`, for which the GFP response vs DMSO is 182% (active).

Consider `COc1cc(=O)n(C)c2c(O)cccc12`, for which the GFP response vs DMSO was 101%.

`OCCN1CCN(c2ncnc3ccc(Br)cc23)CC1`: the GFP response vs DMSO is 104%.

Turning to `O=C(O)c1ccccc1-c1ccccc1C(=O)Nc1ccc(-c2nc3cc(Cl)ccc3o2)cc1`, the GFP response vs DMSO is 104%.

On to `OCc1ccnc2c(O)cccc12`, for which the GFP response vs DMSO is 101%.

Turning to `Cc1ccc(C)c(Nc2ncnc(N)c2[N+](=O)[O-])c1`, the GFP response vs DMSO was 107%.

For the compound `C[n+]1cccc2cccc([O-])c21`, the GFP response vs DMSO is 107%.

As to `COc1cccc(OCc2cc(C(=O)N3CCN(C)C(c4ccccc4)C3)no2)c1` (stereo not drawn), the GFP response vs DMSO was 106%.

For the compound `C/C(=N\NC(=O)c1cccc2ccccc12)c1cccnc1`, the GFP response vs DMSO is 104%.

As for `CCc1sc(C(=O)Nc2nc(-c3ccccn3)cs2)cc1C`, the GFP response vs DMSO was 189% (active).

Regarding `COCC(C)NC(=O)CCS(=O)(=O)c1nc(-c2ccc(OC)cc2)cc(C(F)(F)F)n1` (stereo not drawn), the GFP response vs DMSO is 104%.

Regarding `CC1=CN2C(=N)/C(=C/c3ccc(C)o3)C(=O)N=C2S1`, the GFP response vs DMSO is 104%.
